Laboratory results from ChEMBL document CHEMBL1138839, “Antitumor Agents. 239. Isolation, structure elucidation, total synthesis, and anti-breast cancer activity of neo-tanshinlactone from Salvia miltiorrhiza” (2004).
In brackets after ≈: the same amount, converted by molar mass.

Tests used:
MCF7 [1] = assay: Dose required for reduction in cell growth of human breast cancer MCF-7 cell line; type: functional; conditions: read-out: ED50 (the source's name)
Outline: (§1)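 Freshly trypsinized cells in RPMI-1640 (25 mM HEPES, 0.25% sodium bicarbonate, 10% FBS, 100 μg/mL kanamycin) were seeded at 1500-7500 cells/well and dosed from DMSO-diluted stock. After 3 days they were fixed with cold 50% TCA, stained with 0.4% SRB, and read at 562 nm after dye solubilization. ED50 (50% growth reduction) is the mean of ≥3 independent determinations.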

MDA-MB-231 [2] = assay: Dose required for reduction in cell growth of human breast cancer MDA-MB-231 cell line; type: functional; conditions: read-out: ED50 (the source's name); outline: as §1
PC-3 = assay: Dose required for reduction in cell growth of human prostate cancer PC-3 cell line; type: functional; conditions: read-out: ED50 (the source's name)
A-431 [3] = assay: Effective dose for reduction in cell growth of human skin cancer A431 cell line; conditions: A-431, read-out: ED50
cells = type: functional; conditions: Homo sapiens; read-out: ED50 (the source's name)
MCF7 [4] = assay: Dose required for reduction in cell growth of estrogen positive human breast cancer MCF-7 cell line (ER+); type: functional; conditions: read-out: ED50 (the source's name)
SW-620 [5] = assay: Dose required for reduction in cell growth of human colon cancer SW620 cell line; type: functional; conditions: read-out: ED50 (the source's name)
LNCaP [6] = assay: Dose required for reduction in cell growth of human AR-dependent prostate cancer LN-CaP cell line; type: functional; conditions: read-out: ED50 (the source's name)
KB [7] = assay: Dose required for reduction in cell growth of vincristine-resistant human nasopharyngeal carcinoma KB cell line; type: functional; conditions: read-out: ED50 (the source's name)
SK-BR-3 = assay: Dose required for reduction in cell growth of estrogen negative human breast cancer SK-BR-3 cell line(ER-); type: functional; conditions: read-out: ED50 (the source's name)
ZR-75-1 = assay: Dose required for reduction in cell growth of estrogen positive human breast cancer ZR-75-1 cell line (ER+); type: functional; conditions: read-out: ED50 (the source's name)
MDA-MB-231 [8] = assay: cells; type: functional; conditions: Homo sapiens, MDA-MB-231, read-out: ED50
KB [9] = assay: Dose required for reduction in cell growth of human nasopharyngeal carcinoma KB cell line; type: functional; conditions: read-out: ED50 (the source's name)
A-431 [10] = assay: Percent inhibition of human skin cancer A431 cell proliferation; type: functional
SW-620 [11] = assay: Percent inhibition of cell growth in human colon cancer SW620 cell line; type: functional
A549 [12] = assay: Percent inhibition of cell growth in human lung cancer A549 cell line; type: functional
A549 [13] = assay: Dose required for reduction in human lung cancer A549 cell proliferation; type: functional; conditions: read-out: ED50 (the source's name); outline: as §1
MDA-MB-231 [14] = assay: Percent inhibition of cell growth in human breast cancer MDA-MB-231 cell line; type: functional
A-431 [15] = assay: Effective concentration required for 50% reduction in cell growth of human skin cancer A431 cell line; type: functional; conditions: read-out: ED50 (the source's name); outline: as §1
KB [16] = assay: Percent inhibition of cell growth in vincristine-resistant human nasopharyngeal carcinoma KB cell line; type: functional
KB [17] = assay: Percent inhibition of cell growth in human nasopharyngeal carcinoma KB cell line; type: functional
LNCaP [18] = assay: Percent inhibition of cell growth in human AR-dependent prostate cancer LN-CaP cell line; value ranges from 28-36; type: functional
MCF7 [19] = assay: Percent inhibition of cell growth in human breast cancer MCF-7 cell line; type: functional

Compound | EC50 (MCF7 [1]) | EC50 (MDA-MB-231 [2]) | EC50 (PC-3) | EC50 (cells) | EC50 (MCF7 [4]) | EC50 (SW-620 [5]) | EC50 (LNCaP [6]) | EC50 (KB [7]) | EC50 (SK-BR-3) | EC50 (ZR-75-1) | EC50 (MDA-MB-231 [8]) | EC50 (KB [9]) | other results
Cc1coc2c1C(=O)C(=O)c1c-2ccc2c(C)cccc12 [TANSHINONE I] | 0.82 µg/mL (≈ 2.97 µM) | 0.75 µg/mL (≈ 2.71 µM) |  |  |  |  |  |  |  |  |  |  | 
CC/C(=C(\c1ccccc1)c1ccc(OCCN(C)C)cc1)c1ccccc1.O=C(O)CC(O)(CC(=O)O)C(=O)O [TAMOXIFEN CITRATE] |  |  | 10 µg/mL | 9 µg/mL | 5 µg/mL | 4 µg/mL | 6 µg/mL | 9 µg/mL | 5 µg/mL | 5 µg/mL | > 8 µg/mL | 9 µg/mL | EC50 (A-431 [3]): 7 µg/mL
Cc1cccc2c1ccc1c3occ(C)c3c(=O)oc21 | < 2.5 µg/mL | > 20 µg/mL | 10 µg/mL (≈ 37.8 µM) | 16 µg/mL (≈ 60.5 µM) | 0.6 µg/mL (≈ 2.27 µM) | > 10 µg/mL | > 10 µg/mL | > 10 µg/mL | 0.2 µg/mL (≈ 0.757 µM) | 0.3 µg/mL (≈ 1.14 µM) | > 10 µg/mL | > 10 µg/mL | Inhibition (A-431 [10]): 35%; Inhibition (SW-620 [11]): 22%; Inhibition (A549 [12]): 10%; EC50 (A549 [13]): > 20 µg/mL; Inhibition (MDA-MB-231 [14]): 17%; EC50 (A-431 [15]): > 10 µg/mL; Inhibition (KB [16]): 9%; Inhibition (KB [17]): 18%; Inhibition (LNCaP [18]): 36%; Inhibition (MCF7 [19]): 57%
Cc1coc2c1C(=O)C(=O)c1c-2ccc2c1CCCC2(C)C [TANSHINONE IIA] | 0.38 µg/mL (≈ 1.29 µM) | 0.7 µg/mL (≈ 2.38 µM) |  |  |  |  |  |  |  |  |  |  | 
C[C@H]1COC2=C1C(=O)C(=O)c1c2ccc2c1CCCC2(C)C [CRYPTOTANSHINONE] | 0.41 µg/mL (≈ 1.38 µM) | 0.16 µg/mL (≈ 0.54 µM) |  |  |  |  |  |  |  |  |  |  | 
